Measurements from different studies.
Lines come from different studies, so protocols differ.
Target: Casein kinase I isoform gamma-2 (CSNK1G2, Homo sapiens, UniProt P78368)

For CC(C)(C)c1cc(C=C(C#N)C#N)cc(Br)c1O, the remaining activity was 100% (enzyme activity; inhibitor; 0.5 µM).
Cc1nn(C)cc1-c1nc2c(N3CCN(Cc4ccc(Cl)cc4)CC3)c(Cl)cnc2[nH]1 has a remaining binding of 96% (binding; competition with immobilised ligand; 1 µM).
COc1ncccc1-c1cnn2ccc(N3CCN(C(=O)OC(C)C)CC3)nc12 has a remaining binding of 100% (binding; competition with immobilised ligand; 1 µM).
Cn1cncc1[C@@](O)(COc1ccc(C#N)cc1-c1ccc(OC(F)(F)F)cc1)c1ccc(C#N)cc1 has a remaining binding of 64% (cell-free assay; competition with immobilised ligand; 1 µM).
Cn1cc(-c2cccc(N3CCc4c(sc5c4CC(C)(C)C5)C3=O)c2CO)cc(Nc2ccncn2)c1=O has an inhibition of 6% (enzyme activity; inhibitor; 1 µM).
With Nc1ncc(-c2nc(N3CCOCC3)nc(N3CCOCC3)n2)c(C(F)F)n1 the remaining binding was 85% (binding; competition with immobilised ligand; 10 µM).
Cn1cc(-c2cc(F)cc(N3CCn4c(cc5c4CCCC5)C3=O)c2CO)cc(Nc2ccc(N3CCN(C4COC4)CC3)cn2)c1=O has an inhibition of 7% (enzyme activity; inhibitor; 0.1 µM).
With COc1cc(Nc2ncc(F)c(Nc3ccc4c(n3)NC(=O)C(C)(C)O4)n2)cc(OC)c1OC the inhibition was 0% (binding; competition with immobilised ligand; 10 µM).
With O=c1[nH]c2ccccc2n1C1CCN(Cc2ccc(-c3[nH]c4cc5ncnc5cc4nc3-c3ccccc3)cc2)CC1 the remaining signal was 101% (cell-free assay; 0.5 µM).
